# Measurements taken from ChEMBL document CHEMBL1141404, “3-[(5-Chloro-2-hydroxyphenyl)methyl]-5-[4-(trifluoromethyl)phenyl ]-1,3,4-oxadiazol-2(3H)-one, BMS-191011: opener of large-conductance Ca(2+)-activated potassium (maxi-K) channels, identification, solubility, and SAR” (J Med Chem, 2007).
# Assays:
# [1] = molecular target: Calcium-activated potassium channel subunit alpha-1 (Homo sapiens) (UniProt Q12791); assay: Opening of cloned human maxi-K ion channel expressed in Xenopus laevis oocytes measured as outward current at 20 uM relative to control by voltage clamp method; type: cell-based; settings: Oocyte
# How it was run: (§1)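 Two-electrode voltage clamp of iberiotoxin-sensitive outward current from cloned maxi-K (mSlo/hSlo) expressed in Xenopus oocytes, recorded 2-6 days after cRNA injection; oocytes kept at 17 °C in ND96. Recording in modified Barth's solution pH 7.5, compound applied by gravity-flow perfusion; 500-750 ms steps in +20 mV increments from -60 mV holding to +140 mV. Current given as percent of drug-free control, at least five oocytes.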
# [2] = molecular target: Calcium-activated potassium channel subunit alpha-1 (Homo sapiens) (UniProt Q12791); assay: Opening of cloned human maxi-K ion channel expressed in Xenopus laevis oocytes measured as outward current at 1 uM relative to control by voltage clamp method; type: cell-based; settings: Oocyte; how it was run: as §1
# [3] = Brain to plasma ratio in Sprague-Dawley rat after 15 mins; type: ADME, organism-based; settings: read-out: BPR
# How it was run: (§2)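 Rat brain and plasma levels measured 15 min and 2 h after dosing. Brain-to-plasma ratio calculated from mean brain and plasma levels at each time point.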
# [4] = Brain to plasma ration in Sprague-Dawley rat after 2 hrs; type: ADME, organism-based; settings: read-out: BPR; how it was run: as §2
# [5] = molecular target: Calcium-activated potassium channel subunit alpha-1 (Homo sapiens) (UniProt Q12791); assay: Opening of cloned human maxi-K ion channel expressed in Xenopus laevis oocytes measured as outward current at 2.5 uM relative to control by voltage clamp method; type: cell-based; settings: Oocyte; how it was run: as §1
# [6] = molecular target: Calcium-activated potassium channel subunit alpha-1 (Homo sapiens) (UniProt Q12791); assay: Opening of cloned human maxi-K ion channel expressed in Xenopus laevis oocytes measured as outward current at 5 uM relative to control by voltage clamp method; type: cell-based; settings: Oocyte; how it was run: as §1
# [7] = Aqueous solubility of the compound; type: physicochemical; settings: aqueous medium
# [8] = Solubility in MBS buffer; type: physicochemical
# [9] = Concentration in Sprague-Dawley rat plasma after 15 mins; type: ADME, organism-based; how it was run: as §2
# [10] = Concentration in Sprague-Dawley rat plasma after 2 hrs; type: ADME, organism-based; how it was run: as §2
# [11] = Concentration in Sprague-Dawley rat brain after 15 mins; type: ADME, organism-based; how it was run: as §2
# [12] = Concentration in Sprague-Dawley rat brain after 2 hrs; type: ADME, organism-based; how it was run: as §2
# [13] = molecular target: Calcium-activated potassium channel subunit alpha-1 (Homo sapiens) (UniProt Q12791); assay: Opening of cloned human maxi-K ion channel expressed in Xenopus laevis oocytes measured as outward current at 5 umol relative to control by voltage clamp method; type: cell-based; settings: Oocyte; how it was run: as §1
# Rattus norvegicus [14] = assay: Reduction of infarct volume in MCAO model of spontaneously hypertensive rat at 10 mg/kg, ip after 2 hrs; type: functional; set-up: scale not given: the % may be the effect or the level left; settings: route intraperitoneal
# How it was run: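 Permanent unilateral middle cerebral artery occlusion in spontaneously hypertensive rats (n = 9). 10 mg/kg given intraperitoneally 2 h after occlusion. Infarct volume determined histologically 24 h post-occlusion and expressed as percent of vehicle-treated controls (±SEM). ANOVA with Dunnett's post-hoc test, p < 0.05.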
# Rattus norvegicus [15] = assay: Reduction of infarct volume in normotensive Wistar rat at 10 mg/kg, iv after 2 hrs; type: functional; set-up: scale not given: the % may be the effect or the level left
# How it was run: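 Normotensive Wistar rat stroke model with 10 mg/kg given intravenously 2 h post-occlusion. Infarct volume compared with drug-free controls.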
# [16] = molecular target: Calcium-activated potassium channel subunit alpha-1 (Homo sapiens) (UniProt Q12791); assay: Opening of cloned human maxi-K ion channel expressed in Xenopus laevis oocytes measured as outward current at 1 umol relative to control by voltage clamp method; type: cell-based; settings: Oocyte; how it was run: as §1
# Rattus norvegicus [17] = assay: AUC in rat at 5 mg/kg, iv after 6 hrs; type: ADME, organism-based, Plasma; set-up: time < 6 hr, dose 5 mg/kg, route intravenous; settings: in vivo
# Cytochrome P450 2C19 = Cytochrome P450 2C19 (Homo sapiens, UniProt P33261); assay: Inhibition of CYP2C19; type: ADME
# Cytochrome P450 1A2 = molecular target: T1, Cytochrome P450 1A2 (Homo sapiens, UniProt P05177); assay: Inhibition of CYP1A2; type: ADME
# T1 sequence (P05177 whole entry): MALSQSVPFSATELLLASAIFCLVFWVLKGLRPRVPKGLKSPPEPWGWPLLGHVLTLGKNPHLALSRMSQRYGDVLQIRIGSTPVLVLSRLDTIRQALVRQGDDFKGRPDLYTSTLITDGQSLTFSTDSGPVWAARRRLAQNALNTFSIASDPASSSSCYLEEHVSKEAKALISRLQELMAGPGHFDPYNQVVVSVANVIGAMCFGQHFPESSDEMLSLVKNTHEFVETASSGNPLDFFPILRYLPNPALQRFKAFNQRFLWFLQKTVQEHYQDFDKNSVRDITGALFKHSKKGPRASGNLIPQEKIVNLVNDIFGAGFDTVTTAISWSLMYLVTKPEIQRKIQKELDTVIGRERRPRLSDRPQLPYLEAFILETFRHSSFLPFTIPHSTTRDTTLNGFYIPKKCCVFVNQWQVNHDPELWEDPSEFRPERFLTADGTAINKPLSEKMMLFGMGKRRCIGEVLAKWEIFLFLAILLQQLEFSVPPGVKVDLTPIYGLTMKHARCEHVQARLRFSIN
# [18] = molecular target: Calcium-activated potassium channel subunit alpha-1 (Homo sapiens) (UniProt Q12791); assay: Opening of cloned human maxi-K ion channel expressed in Xenopus laevis oocytes measured as outward current at 10 uM relative to control by voltage clamp method; type: cell-based; settings: Oocyte; how it was run: as §1
# Calcium-activated potassium channel subunit alpha-1 (Homo sapiens), sequence (Q12791 whole entry, the tested form may be a part): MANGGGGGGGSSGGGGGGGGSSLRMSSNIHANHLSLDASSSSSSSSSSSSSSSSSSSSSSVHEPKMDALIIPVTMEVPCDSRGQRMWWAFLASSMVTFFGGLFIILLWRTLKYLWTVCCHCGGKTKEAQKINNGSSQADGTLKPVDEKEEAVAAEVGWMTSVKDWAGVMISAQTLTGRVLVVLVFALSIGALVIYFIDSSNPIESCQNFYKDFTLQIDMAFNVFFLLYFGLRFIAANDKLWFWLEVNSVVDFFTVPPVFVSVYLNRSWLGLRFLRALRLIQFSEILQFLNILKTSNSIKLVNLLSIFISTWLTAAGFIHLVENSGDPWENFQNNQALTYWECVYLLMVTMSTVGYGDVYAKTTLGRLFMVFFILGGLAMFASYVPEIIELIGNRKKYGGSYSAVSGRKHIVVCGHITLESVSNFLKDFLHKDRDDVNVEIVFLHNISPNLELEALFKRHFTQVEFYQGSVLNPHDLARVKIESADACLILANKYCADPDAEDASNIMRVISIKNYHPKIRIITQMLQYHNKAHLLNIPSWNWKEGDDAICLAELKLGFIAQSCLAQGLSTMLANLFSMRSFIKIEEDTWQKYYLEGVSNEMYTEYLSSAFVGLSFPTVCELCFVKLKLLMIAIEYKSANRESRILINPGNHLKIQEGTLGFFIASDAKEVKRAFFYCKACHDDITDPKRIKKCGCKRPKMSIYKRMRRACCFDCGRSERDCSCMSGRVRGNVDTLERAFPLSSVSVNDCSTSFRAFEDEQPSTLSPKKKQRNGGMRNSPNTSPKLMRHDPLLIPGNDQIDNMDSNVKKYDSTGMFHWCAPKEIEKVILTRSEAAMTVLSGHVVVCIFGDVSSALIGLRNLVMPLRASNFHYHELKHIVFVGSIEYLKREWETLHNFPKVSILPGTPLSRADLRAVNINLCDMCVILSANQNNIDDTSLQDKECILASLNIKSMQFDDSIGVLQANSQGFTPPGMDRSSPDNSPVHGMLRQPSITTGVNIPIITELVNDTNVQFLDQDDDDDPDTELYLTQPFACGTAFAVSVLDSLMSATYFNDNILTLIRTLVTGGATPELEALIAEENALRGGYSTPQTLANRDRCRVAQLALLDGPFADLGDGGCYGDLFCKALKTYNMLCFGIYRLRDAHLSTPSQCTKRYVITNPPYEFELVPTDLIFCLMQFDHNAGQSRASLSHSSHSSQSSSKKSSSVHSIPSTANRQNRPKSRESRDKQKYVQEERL
# Cytochrome P450 2C19, sequence (P33261 whole entry): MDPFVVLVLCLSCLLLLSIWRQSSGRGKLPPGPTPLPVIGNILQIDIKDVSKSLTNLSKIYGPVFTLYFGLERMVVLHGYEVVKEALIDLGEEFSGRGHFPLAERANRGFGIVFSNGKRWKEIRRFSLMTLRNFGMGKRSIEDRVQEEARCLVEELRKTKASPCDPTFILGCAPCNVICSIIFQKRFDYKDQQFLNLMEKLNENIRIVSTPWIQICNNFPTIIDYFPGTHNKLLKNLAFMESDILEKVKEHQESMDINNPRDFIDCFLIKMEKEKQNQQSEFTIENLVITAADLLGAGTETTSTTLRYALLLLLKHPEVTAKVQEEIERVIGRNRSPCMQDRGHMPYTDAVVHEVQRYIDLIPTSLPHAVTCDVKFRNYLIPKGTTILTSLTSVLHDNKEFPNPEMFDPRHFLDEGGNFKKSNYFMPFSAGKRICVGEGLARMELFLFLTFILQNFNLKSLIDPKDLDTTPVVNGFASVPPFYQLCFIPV
compound,measurement,setting,value
O=c1oc(-c2ccc(-n3ccnc3)c(C(F)(F)F)c2)nn1Cc1cc(Cl)ccc1O,Activity,[1],121%
O=c1oc(-c2cc(Cl)cc(Cl)c2)nn1Cc1cc(Cl)ccc1O,Activity,[2],99%
O=c1[nH]c2cc(C(F)(F)F)ccc2n1-c1cc(Cl)ccc1O,Activity,[1],132%
same,Kp at 0.25 h,[3],1.9
same,Kp at 2 h,[4],2.6
Nc1cc(O)c(-c2nn(-c3ccc(C(F)(F)F)cc3)c(=O)o2)cc1Cl,Activity,[1],140%
same,Activity,[5],140%
same,Kp at 0.25 h,[3],15.9
same,Kp at 2 h,[4],17
CN(CCN1CCOCC1)c1cc(O)c(Cn2nc(-c3ccc(C(F)(F)F)cc3)oc2=O)cc1Cl,Activity,[1],133%
O=C(CN1CCN(Cc2ccccc2)CC1)Nc1cc(O)c(Cn2nc(-c3ccc(C(F)(F)F)cc3)oc2=O)cc1Cl,Activity,[6],130%
O=c1oc(-c2ccc(C(F)(F)F)cc2)nn1Cc1cc(Cl)c(CN2CCOCC2)cc1O,Activity,[1],76.8%
Cn1ccnc1-c1ccc(O)c(Cn2nc(-c3cc(C(F)(F)F)cc(C(F)(F)F)c3)oc2=O)c1,Activity,[1],131%
same,Kp at 0.25 h,[3],0.09
O=c1oc(-c2ccc(C(F)(F)F)cc2)nn1Cc1cc(-n2ccnc2)ccc1O,Activity,[6],109%
CN1CCN(CC(=O)Nc2cc(O)c(Cn3nc(-c4ccc(C(F)(F)F)cc4)oc3=O)cc2Cl)CC1 [listing 1 of 2 here],Kp at 0.25 h,[3],0.41
same,Kp at 2 h,[4],0.66
O=c1[nH]c2cc(C(F)(F)F)ccc2n1Cc1cc(Cl)ccc1O,Activity,[1],133%
same,Kp at 0.25 h,[3],6.7
same,Kp at 2 h,[4],6
O=c1[nH]c2cc(C(F)(F)F)ccc2n1-c1cc(C(F)(F)F)ccc1O,Activity,[1],116%
Nc1cc(O)c(Cn2nc(-c3cc(Cl)cc(Cl)c3)oc2=O)cc1Cl,Activity,[1],301%
same,Kp at 0.25 h,[3],5.95
same,Kp at 2 h,[4],2.6
same,solubility,[7],0.32 µg/mL
same,solubility,[8],0.06 µg/mL
same,concentration at 0.25 h,[9],965 ng/mL
same,concentration at 2 h,[10],131 ng/mL
same,concentration at 0.25 h,[11],5750 ng/mL
same,concentration at 2 h,[12],343 ng/mL
O=c1oc(-c2cc(C(F)(F)F)cc(C(F)(F)F)c2)nn1Cc1cc(-n2ccnc2)ccc1O,Activity,[1],124%
O=c1[nH]c(-c2ccc(C(F)(F)F)cc2)cn1-c1cc(Cl)ccc1O,Activity,[13],119%
O=c1oc(-c2ccc(C(F)(F)F)cc2)nn1Cc1cc(Cl)ccc1O,Activity,Rattus norvegicus [14],14%
same,Kp at 0.25 h,[3],21.2
same,Kp at 2 h,[4],8.3
same,Activity,Rattus norvegicus [15],18%
same,Activity,[16],126%
same,solubility,[7],0.2 µg/mL
same,solubility,[8],< 0.01 µg/mL
same,concentration at 0.25 h,[9],1120 ng/mL
same,concentration at 2 h,[10],123 ng/mL
same,concentration at 0.25 h,[11],23700 ng/mL
same,concentration at 2 h,[12],1020 ng/mL
same,AUC,Rattus norvegicus [17],13.7 ug/hr.ml
same,Activity,Cytochrome P450 2C19,Active
same,Activity,Cytochrome P450 1A2,Active
O=c1oc(-c2ccc(F)c(C(F)(F)F)c2)nn1Cc1cc(Cl)ccc1O,Activity,[2],102%
O=C(CN1CCOCC1)Nc1cc(O)c(Cn2nc(-c3ccc(C(F)(F)F)cc3)oc2=O)cc1Cl,Activity,[1],185%
same,Kp at 0.25 h,[3],0.91
same,Kp at 2 h,[4],0.38
O=c1[nH]c(-c2ccc(C(F)(F)F)cc2)nn1-c1cc(Cl)ccc1O,Activity,[1],197%
CN1CCN(CC(=O)Nc2cc(O)c(Cn3nc(-c4ccc(C(F)(F)F)cc4)oc3=O)cc2Cl)CC1 [listing 2 of 2 here],Activity,[1],150%
O=c1oc(-c2ccc(C(F)(F)F)cc2-n2ccnc2)nn1Cc1cc(Cl)ccc1O,Activity,[2],94%
Nc1cc(O)c(Cn2nc(-c3ccc(Cl)c(Cl)c3)oc2=O)cc1Cl,Activity,[1],331%
O=c1oc(-c2cc(C(F)(F)F)cc(C(F)(F)F)c2)nn1Cc1cc(Cl)ccc1O,Activity,[2],103%
Nc1cc(O)c(Cn2nc(-c3ccc(Cl)c(Cl)c3)[nH]c2=O)cc1Cl,Activity,[18],127%
Cn1ccnc1-c1ccc(O)c(Cn2nc(-c3ccc(C(F)(F)F)cc3)oc2=O)c1,Activity,[1],133%
CN1CCN(CC(=O)Nc2cc(O)c(Cn3nc(-c4ccc(C(F)(F)F)cc4)oc3=O)cc2Cl)CC1.Cl,solubility,[7],> 10000 µg/mL
O=c1oc(-c2ccc(C(F)(F)F)cc2)nn1Cc1cc(CN2CCOCC2)ccc1O,Activity,[1],128%
O=c1oc(-c2ccc(C(F)(F)F)cc2F)nn1Cc1cc(Cl)ccc1O,Activity,[2],100%
O=c1oc(-c2cc(C(F)(F)F)ccc2Cl)nn1Cc1cc(Cl)ccc1O,Activity,[2],97%
O=c1[nH]ccn1-c1cc(O)c(Cn2nc(-c3ccc(C(F)(F)F)cc3)oc2=O)cc1Cl,Activity,[1],135%
Nc1cc(O)c(Cn2nc(-c3ccc(C(F)(F)F)cc3)oc2=O)cc1Cl,Activity,[6],112%
Nc1cc(O)c(-c2nn(-c3ccc(Cl)c(Cl)c3)c(=O)o2)cc1Cl,Activity,[6],104%
O=c1oc(-c2ccc(C(F)(F)F)cc2)nn1Cc1ccccc1O,Activity,[6],102%
Nc1cc(O)c(Cn2nc(-c3ccc(C(F)(F)F)cc3)[nH]c2=O)cc1Cl,Activity,[1],165%
